# Compound activity: PubChem, several laboratories
# Most compounds without a hit are left out; they make up all but 4% or so of the library.
# CHO parental Ca – counter-screen for OX1R antagonists: effect in parental CHO cells; parental CHO-K1, ATP-induced calcium, Fluo-8 fluorescence; inhibition, % at 5.6 µM; 330,000 tested, 0.63% active;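 active means inhibition above that plate's mean sample inhibition plus 3 SD, cut at about 26% in these data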;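 further: 0% = ATP-challenged DMSO wells and 100% = DMSO wells without ATP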
#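 Test system: parental CHO cells; detection: calcium-sensitive Fluo-8 fluorescence; evaluation: percent inhibition of calcium signal; also added: ATP as calcium-mobilizing challenge; repeats: one well per compound; control set: ATP-challenged DMSO wells low, unchallenged DMSO wells high; compound: single nominal dose of 5.6 µM per compound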
# OX1R antag-1 – blocks the human orexin 1 receptor | 330,000 tested, 0.43% active | O43613 | AID 434989 | CHO/OX1R cells, Fluo-8 calcium fluorescence, orexin A | inhibition, % at 5 µM;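 active means inhibition above its plate's threshold, mean inhibition of all tested compounds on the plate plus 3 SD, cut at about 37% in these data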;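 further: 0% = orexin A challenge wells and 100% = SB-334867-A antagonist wells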
# TAAR1 antag – human TAAR1 antagonism. Q96RJ0. 360,000 tested, 1.5% active. CHO RD-HGA16 TAAR1, Fluo-8 calcium fluorescence, antagonist. inhibition, % at 3 µM;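 active means inhibition above a per-plate cutoff, the mean inhibition of test compounds on that plate plus 3 SD, cut at about 49% in these data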;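 further: 0% = DMSO plus EC80 beta-PEA response and 100% = DMSO alone without agonist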
# Target sequence (Q96RJ0 whole entry, looked up): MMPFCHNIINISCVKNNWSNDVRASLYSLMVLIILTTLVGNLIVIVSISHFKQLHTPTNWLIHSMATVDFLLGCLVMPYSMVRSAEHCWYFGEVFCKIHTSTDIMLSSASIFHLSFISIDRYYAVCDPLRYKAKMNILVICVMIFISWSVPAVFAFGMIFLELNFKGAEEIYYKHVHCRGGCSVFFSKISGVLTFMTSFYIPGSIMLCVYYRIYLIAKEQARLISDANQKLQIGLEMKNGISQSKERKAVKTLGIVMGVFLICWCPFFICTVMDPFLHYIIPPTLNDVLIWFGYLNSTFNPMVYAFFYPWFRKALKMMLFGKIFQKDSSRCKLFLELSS
#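 Test system – hTAAR1-expressing CHO RD-HGA16 cells, Gα16-coupled · Reagent – β-PEA at EC80 concentration, post-compound challenge · Compound dosing – 3 µM, single point · Timing – 140 s kinetic read after compound, 140 s after agonist · Detection – Fluo-8 intracellular calcium dye fluorescence, real-time kinetic reads · Control set – DMSO and EC80 PEA controls · Repeats – n of 1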
# NTR1 ag – NTR1 (human) agonism | NTR1-U2OS beta-arrestin-GFP spot imaging, agonist mode | AID 493036 | activation, % at 20 µM | 330,000 tested, 0.17% active;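 active means activation at or above 40% of the spot to cytoplasm intensity ratio, with at least 20 cells analyzed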;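 further: 0% = DMSO without peptide and 100% = 100 nM NTR1 peptide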
# Target sequence (P30989 whole entry, looked up): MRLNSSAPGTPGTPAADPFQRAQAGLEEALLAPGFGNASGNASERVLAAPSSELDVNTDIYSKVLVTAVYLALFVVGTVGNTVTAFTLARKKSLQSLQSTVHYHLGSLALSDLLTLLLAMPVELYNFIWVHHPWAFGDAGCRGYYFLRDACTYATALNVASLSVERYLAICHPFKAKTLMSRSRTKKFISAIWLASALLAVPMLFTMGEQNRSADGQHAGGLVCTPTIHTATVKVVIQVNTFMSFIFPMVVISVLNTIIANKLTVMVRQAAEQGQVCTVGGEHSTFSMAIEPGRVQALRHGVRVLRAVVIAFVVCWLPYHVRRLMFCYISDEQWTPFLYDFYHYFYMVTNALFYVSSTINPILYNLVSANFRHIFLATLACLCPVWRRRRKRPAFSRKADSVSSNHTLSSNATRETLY
# TAAR1 agonist – agonists of human TAAR1 | Q96RJ0 | CHO RD-HGA16 TAAR1, Fluo-8 calcium fluorescence; vehicle wells 0%, saturating PEA agonist 100% | activation, % at 3 µM | 360,000 tested, 0.99% active;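 active means activation above the mean activation of all test compounds in the run plus 3 SD, cut at about 38% in these data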
#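 Test system: RD-HGA16 (CHO) cells co-expressing Gα16 and hTAAR1; dosing: one-point dosing at 3 µM (nominal); timing: 17-24 h seeding, 75 min 37 °C dye, 30 min RT; signal: kinetic Fluo-8 calcium fluorescence; read-out basis: % activation relative to PEA EC100 response; controls: DMSO and PEA EC100; replicates: n 1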
# OX1R antag-2 – OX1R (human) antagonism | O43613 | OX1R-expressing cells, FRET antagonist read-out | inhibition, % at 6.6 µM | 330,000 tested, 1.8% active; in the data active means inhibition mostly above about 38%, no sharp cut-off; inactive means mostly below about 40%;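 further: 0% = agonist challenge alone and 100% = reference antagonist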
# * marks the source's active call; other numbers are inactive results; . = no result given.
SMILES,CHO parental Ca,OX1R antag-1,TAAR1 antag,NTR1 ag,TAAR1 agonist,OX1R antag-2
COc1ccc(Cl)cc1Nc1nc(-c2sc(NC(=O)c3ccco3)nc2C)cs1,-10.9,-28.1,48.1,5.2,8.5,23.0
CCOC(=O)N[C@@H](CC(C)C)C(=O)N1CCC[C@H]1C(=O)NCc1ccccc1,.,.,-2.5,.,0.2,.
Cc1ccc2[nH]c3c(N4CCc5ccccc5C4)ncnc3c2c1,64.3*,51.3*,35.7,24.8,12.9,81.6*
NC(c1csc(Nc2nncc3ccccc23)n1)c1ccccc1Cl (stereo not drawn),.,.,39.9,.,50.5*,.
O=[N+]([O-])c1ccc(-c2nnc3n2CCCCC3)cc1,-6.2,-15.5,-13.5,0.4,1.0,32.2*
O=c1[nH]c2ccc(Cl)cc2c(O)c1-c1ccccc1,-2.4,-23.7,-9.5,0.0,-1.2,19.7
O=C(O)c1ccc(/C=N/NC(=O)c2cc3c(ccc4ccccc43)o2)cc1,4.5,-7.6,9.4,0.8,0.4,2.9
Cc1ccc(S(=O)(=O)N2CC3(O)CN(C(=O)OC(C)C)N(C(=O)OC(C)C)CC3(OC(=O)NCc3ccccc3F)C2)cc1 (stereo not drawn),.,.,59.7*,.,9.0,.
C[N+]1=C(/C=C/Nc2ccccc2Cl)C(C)(C)c2ccccc21,14.3,8.8,6.2,-1.1,-1.6,15.6
CCCN1C(=O)c2[nH]nc(-c3ccccc3)c2C1c1ccc(Br)cc1 (stereo not drawn),.,.,-31.1,.,-0.7,.
CCc1cccc(C)c1N=Cc1c(O)c2ccccc2oc1=O,-1.1,-4.2,1.8,7.2,0.1,54.0*
Cn1c(=O)c2c(-c3ccccc3)n(-c3ccccc3O)cc2n(C)c1=O,-4.2,-17.9,6.3,0.2,9.4,9.4
O=C(CCc1ccccc1)NC(NC(=S)Nc1ccc(Cl)cc1)C(Cl)(Cl)Cl (stereo not drawn),40.9*,33.1,1.6,-2.7,17.1,65.5
Cn1c(=O)c2c(nc(NCc3ccco3)n2C/C=C/c2ccccc2)n(C)c1=O,38.7*,46.9*,35.5,20.4,21.3,66.2
O=C(COC(=O)c1ccccc1C(=O)OCC(=O)NCCc1c[nH]c2ccccc12)NCCc1c[nH]c2ccccc12,28.8,57.9*,76.1*,6.1,34.0,68.1*
Cc1ccc(S(=O)(=O)c2nc(-c3cccs3)oc2N2CCC(C(N)=O)CC2)cc1,-2.4,-7.7,-22.5,1.8,2.1,7.5
O=c1[nH]c(/C=C\c2ccc(O)c(Cl)c2)nc(O)c1[N+](=O)[O-],6.9,-9.9,-19.2,-0.5,4.1,51.3*
CCCCc1c(-c2ccccc2OC)ncn1CCc1ccccc1OC,.,.,28.4,.,48.5*,.
O=C(c1ccc(NS(=O)(=O)c2ccc(F)cc2)cc1)N1CCCCC1,-0.4,1.8,-5.9,0.0,3.8,14.3
CCc1nc2ccc(C(=O)Nc3cccc(OCC(=O)N(C)C)c3)cn2c1N(C)Cc1ccc(OC)cc1,.,.,54.2*,.,10.5,.
O=C(Nc1ccccc1F)C1CCCN(S(=O)(=O)c2cccc3cccnc23)C1 (stereo not drawn),-32.8,-24.8,17.1,-3.6,5.3,35.1*
NC(=O)CN1C(=O)C(O)(CC(=O)c2ccccc2O)c2ccccc21 (stereo not drawn),2.8,5.8,3.9,.,0.6,55.6*
Cc1ccc(-c2nnc(Nc3ccccc3)c3ccccc23)cc1S(=O)(=O)NCC1CCCO1 (stereo not drawn),28.5*,66.2*,57.5*,18.6,17.2,11.9
Cc1ccc(S(=O)(=O)Nc2ccccc2C(=O)Nc2nc(-c3ccc(F)cc3)cs2)cc1,26.2,52.2*,74.9*,7.5,4.0,67.1*
Cc1cc(C)cc(OCC(=O)OCC(=O)N(CC(C)C)c2c(N)n(Cc3ccccc3)c(=O)[nH]c2=O)c1,-15.5,-25.7,6.6,-0.5,-1.3,15.6
SMILES,CHO parental Ca,OX1R antag-1,TAAR1 antag,NTR1 ag,TAAR1 agonist,OX1R antag-2
Cc1ccccc1CN(C)C(=O)CNC(=O)c1ccc2ccccc2c1,-20.6,-5.0,1.9,1.2,1.0,19.0
Cc1noc(C)c1C(=O)OCC(=O)NC1CCCCC1C (stereo not drawn),.,.,-4.5,-0.5,2.1,.
CCOc1ccccc1N(CC(=O)NCCc1ccc(OC)c(OC)c1)S(=O)(=O)c1ccccc1,-16.0,6.2,-29.1,-1.2,6.0,75.7*
Nc1[nH]c(C(=O)c2ccc(Br)cc2)c(-c2ccc(Br)cc2)c1C(=O)NCc1cccc2ccccc12,.,.,-21.3,.,2.0,.
NC(=Nc1ccc(Cl)cc1)c1ccccc1,-6.9,-5.5,16.7,1.1,43.3*,13.1
O=C(N/N=C/c1c[nH]c2ccccc12)c1ccccc1,-3.9,-10.1,-11.2,0.7,2.1,-9.4
Cc1nc(Nc2ccc(Cl)c(Cl)c2)sc1C(=O)Nc1ccccc1,8.4,-15.7,34.3,5.6,7.1,69.0*
COc1cccc(NC(=O)C2CCCN(S(=O)(=O)c3cccc4cccnc34)C2)c1 (stereo not drawn),-7.7,15.3,19.7,-3.9,5.2,55.1*
O=C1c2cc([N+](=O)[O-])ccc2-c2ncccc21,3.1,-15.5,-10.9,3.1,-0.1,67.2*
COc1ccc(C(=O)NCC(=O)N/N=C/C=C/c2ccccc2)cc1OC,-11.3,-21.6,9.7,3.9,15.2,9.5
Cc1ccc(CNC(=O)C2CCCN(S(=O)(=O)N3CC(C)CC(C)C3)C2)cc1 (stereo not drawn),-12.8,-32.2,-9.3,0.5,-2.3,19.2
COc1ccc(-c2[nH]nc3nc(N4CCN(C(=O)c5ccoc5)CC4)cc(C(F)(F)F)c23)cc1,.,.,49.1*,.,5.0,.
Cc1cc(/C=N/n2cnnc2)c(C)n1-c1ccc(OCc2ccc(Cl)cc2)cc1,49.4*,52.1*,47.4,11.6,14.9,14.3
O=C(Nc1ccccc1)Nc1cc([N+](=O)[O-])ccc1F,-5.2,-0.5,2.8,0.5,41.4*,16.5
CCN(CC)C(=O)c1ncn2c1C(=O)NC[C@H]2C,.,.,-17.0,.,2.2,.
CCCC(=O)Nc1ccc(-c2csc(N/N=C\c3ccncc3)n2)cc1,-13.0,-14.8,60.4*,29.6,14.8,2.6
O=C1N/C(=C/c2ccsc2)C(=O)N1c1ccccc1,-1.8,-4.2,17.5,-0.4,43.7*,11.1
CCN1C(=O)c2ccccc2Sc2ccc(C(=O)NCCCN(CC(C)C)CC(C)C)cc21,-5.5,-20.7,-1.0,0.4,0.5,7.4
CCOc1cccc(/C=C/c2ccc3cccc(O)c3n2)c1O,18.0,3.3,25.0,32.1,-1.3,14.3
O=S(=O)(c1ccc(F)cc1)N1CCN(c2nc(-c3cccnc3)nc3ccccc23)CC1,-26.0,-0.2,41.2,5.7,14.7,7.2
COc1ccc(-n2c(O)c(/C=N/NS(=O)(=O)c3ccc(C)c([N+](=O)[O-])c3)c3ccccc3c2=O)cc1OC,-14.8,-15.2,37.9,-0.1,42.4*,20.1
Cc1ccc(OCC(=O)Nc2cccc(C)n2)c(C)c1,-14.3,-96.4,0.3,0.3,7.0,11.5
CCCCn1c(=O)nc2n(-c3ccc(C)cc3)c3ccccc3cc-2c1=O,-18.1,-27.4,-18.2,6.4,-1.2,27.2
